Our source for the IC50 and viability values is ChEMBL document CHEMBL3808301, “Bioactive Iridoid Glycosides from the Whole Plants of Rehmannia chingii” (J Nat Prod, 2016).

The test system of one series is A549. Kind of series: Cytotoxicity against human A549 cells by MTT assay. The format is functional, cell-based. (Tetrazolium dyes change colour on reduction, which living cells bring about.)
In a further series the test system is HT-29. Kind of series: Cytotoxicity against human HT-29 cells by MTT assay. Type of series: functional, cell-based.
A short description of series [1]: Cytotoxicity against human Bel7402 cells by MTT assay. The format is functional, cell-based. The following applies: Bel-7402.
Series [2] is described as follows: Cytotoxicity against human BGC823 cells by MTT assay. The following applies: BGC-823. Type of series: functional, cell-based.
In another series the test system is A2780. Kind of series: Cytotoxicity against human A2780 cells by MTT assay. Type of series: functional, cell-based.
A short description of series [3]: Cytotoxicity against mouse BV2 cells assessed as cell viability by MTT assay. Type of series: cell-based, BV-2. The note with it: read-out: Activity. Summed up: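 Murine microglial BV2 cells under the LPS-activation conditions of the NO assay. Viability read by MTT and expressed as a percentage of the LPS-only treatment group. Means ± SD from three independent experiments.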

A further series has as its system BV-2. In words: Inhibition of LPS-induced NO production in mouse BV2 cells assessed as reduction in nitrite level pretreated for 24 hrs before LPS treatment for additional 24 hrs by Griess reaction method. Type of series: functional, cell-based. The gist of the method: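 BV2 microglia plated and preincubated 24 h, then exposed to LPS 0.3 μg/mL for a further 24 h. Nitrite in the culture supernatant measured by Griess reaction at OD 550 nm against a NaNO2 standard. Curcumin served as positive control. IC50 given as mean ± SD of three independent experiments.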
A general note: Griess reagent forms a coloured azo dye with nitrite.

The subject of the next series is HepG2. Kind of series: Hepatoprotective activity against APAP-induced toxicity in human HepG2 cells assessed as cell survival rate at 10 uM incubated for 48 hrs by MTT assay. The format is functional. The note with it: HepG2, 48 h, read-out: Survival. Summed up:
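HepG2 cells grown in DMEM with 10% fetal calf serum and penicillin/streptomycin at 37 °C, 5% CO2, then seeded and incubated overnight. Test sample (10 μM) added together with APAP (final 8 mM) for 48 h. MTT at 0.5 mg/mL for 4 h, formazan dissolved in DMSO, absorbance read at 570 nm. Survival given as % of normal cells; bicyclol (10 μM) positive control; n = 3.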

Some results are limits rather than exact numbers.

One may read the IC50 as the concentration that gives 50% inhibition. Take `CC(/C=C/[C@@]1(O)C(C)(C)CCC[C@@]1(C)O)=C\C(=O)O[C@H]1[C@H](O[C@@H]2OC=C[C@H]3[C@H](O)[C@@H]4O[C@]4(CO)[C@@H]23)O[C@H](CO)[C@@H](O)[C@@H]1O`: the IC50 with A549 was more than 10 µM; in the series on HT-29 it was more than 10 µM; in series [1] it was more than 10 µM; in series [2] it was more than 10 µM; in the series with A2780 it was more than 10 µM; in the series on BV-2, 2.5 µM. Also, the viability in series [3] was determined as 91.7%.
On to `OC[C@H]1O[C@@H](O[C@@H]2OC=C[C@H]3[C@H](O)[C@@H]4O[C@]4(CO)[C@@H]23)[C@H](O)[C@@H](O)[C@@H]1O` [CATALPOL], for which the half-inhibitory concentration (IC50) was more than 10 µM in the series on A549; more than 10 µM in the series with HT-29; more than 10 µM in series [1]; more than 10 µM in series [2]; more than 10 µM in the series on A2780; 7.3 µM in the series on BV-2. In addition, the viability in series [3] turned out to be 86.1%. In addition, the viability at 10 µM in the series on HepG2 stood at 69.1%.
